Test results as given in ChEMBL document CHEMBL3297708, “Lead optimization of a novel series of imidazo[1,2-a]pyridine amides leading to a clinical candidate (Q203) as a multi- and extensively-drug-resistant anti-tuberculosis agent” (J Med Chem, 2014).
Values after ≈ are worked out from the molar mass of the structure shown.

Columns and labels:
[1] = test system: Mycobacterium tuberculosis; assay: Antimycobacterial activity against Mycobacterium tuberculosis H37Rv in liquid broth culture medium; type: functional
Procedure, shortened: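 M. tuberculosis H37Rv replicating in liquid broth culture medium; MIC80 determined, i.e. concentration inhibiting 80% of growth.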

[2] = Half life in human liver microsomes; type: ADME
Procedure, shortened: (§1)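 Metabolic stability measured by incubation in human or mouse liver microsomal preparations; half-life reported.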

[3] = Half life in mouse liver microsomes; type: ADME; procedure, shortened: as §1
[4] = test system: Mycobacterium tuberculosis; assay: Antimycobacterial activity against Mycobacterium tuberculosis H37Rv in macrophages; type: functional
Procedure, shortened: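 M. tuberculosis H37Rv replicating inside macrophages; intracellular MIC80 determined, i.e. concentration inhibiting 80% of growth.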

Cytochrome P450 3A4 = Cytochrome P450 3A4 (Homo sapiens, UniProt P08684); assay: Inhibition of recombinant CYP3A4 (unknown origin) by LC/MS/MS analysis; type: ADME
Procedure, shortened: (§2)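 Recombinant CYP enzymes (5 pmol/mL) with substrate, in 100 mM potassium phosphate pH 7.4, 3.3 mM MgCl2, with or without 1 mM NADPH; incubated 10 min (CYP1A2, CYP2C9), 20 min (CYP2C19, CYP2D6), or 3 min (CYP3A4); stopped with cold stop solution containing tolbutamide internal standard; metabolite measured by LC-MS/MS.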

Cytochrome P450 1A2 = target: T1, Cytochrome P450 1A2 (Homo sapiens, UniProt P05177); assay: Inhibition of recombinant CYP1A2 (unknown origin) by LC/MS/MS analysis; type: ADME; procedure, shortened: as §2
T1 sequence (P05177 whole entry): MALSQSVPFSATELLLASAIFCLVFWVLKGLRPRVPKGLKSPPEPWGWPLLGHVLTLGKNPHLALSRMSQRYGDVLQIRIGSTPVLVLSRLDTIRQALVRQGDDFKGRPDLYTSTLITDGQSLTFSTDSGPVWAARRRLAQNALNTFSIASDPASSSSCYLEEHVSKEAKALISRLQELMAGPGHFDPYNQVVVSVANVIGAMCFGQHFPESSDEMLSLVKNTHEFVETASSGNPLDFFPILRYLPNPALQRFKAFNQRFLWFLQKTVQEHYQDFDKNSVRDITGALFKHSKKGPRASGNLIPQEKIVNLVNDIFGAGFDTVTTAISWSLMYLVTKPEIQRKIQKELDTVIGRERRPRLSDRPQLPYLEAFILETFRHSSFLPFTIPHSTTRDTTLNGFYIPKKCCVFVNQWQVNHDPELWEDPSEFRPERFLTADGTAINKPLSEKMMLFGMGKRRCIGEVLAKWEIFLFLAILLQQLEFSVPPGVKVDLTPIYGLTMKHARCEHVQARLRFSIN

Cytochrome P450 2D6 = Cytochrome P450 2D6 (Homo sapiens, UniProt P10635); assay: Inhibition of recombinant CYP2D6 (unknown origin) by LC/MS/MS analysis; type: ADME; procedure, shortened: as §2
Cytochrome P450 2C19 = Cytochrome P450 2C19 (Homo sapiens, UniProt P33261); assay: Inhibition of recombinant CYP2C19 (unknown origin) by LC/MS/MS analysis; type: ADME; procedure, shortened: as §2
Cytochrome P450 2C9 = Cytochrome P450 2C9 (Homo sapiens, UniProt P11712); assay: Inhibition of recombinant CYP2C9 (unknown origin) by LC/MS/MS analysis; type: ADME; procedure, shortened: as §2
[5] = Solubility of the compound in aqueous solution at pH 2.1; type: physicochemical
[6] = Solubility of the compound in phosphate buffer at pH 7.4; type: physicochemical

Chain of Cytochrome P450 2C19 (P33261 whole entry): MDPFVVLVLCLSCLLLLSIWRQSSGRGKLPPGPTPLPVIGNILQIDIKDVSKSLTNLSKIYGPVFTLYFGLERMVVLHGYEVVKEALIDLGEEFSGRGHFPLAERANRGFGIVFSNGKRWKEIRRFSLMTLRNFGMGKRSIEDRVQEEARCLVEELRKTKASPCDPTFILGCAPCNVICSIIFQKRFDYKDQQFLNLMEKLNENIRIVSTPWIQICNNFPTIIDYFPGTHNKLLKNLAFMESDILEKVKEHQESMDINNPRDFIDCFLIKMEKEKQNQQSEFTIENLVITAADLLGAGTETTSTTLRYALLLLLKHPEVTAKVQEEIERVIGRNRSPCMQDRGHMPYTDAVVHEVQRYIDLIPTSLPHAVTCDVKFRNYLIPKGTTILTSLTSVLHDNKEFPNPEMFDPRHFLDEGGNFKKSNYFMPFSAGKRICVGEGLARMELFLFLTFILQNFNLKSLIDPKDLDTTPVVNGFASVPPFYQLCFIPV
Chain of Cytochrome P450 2D6 (P10635 whole entry): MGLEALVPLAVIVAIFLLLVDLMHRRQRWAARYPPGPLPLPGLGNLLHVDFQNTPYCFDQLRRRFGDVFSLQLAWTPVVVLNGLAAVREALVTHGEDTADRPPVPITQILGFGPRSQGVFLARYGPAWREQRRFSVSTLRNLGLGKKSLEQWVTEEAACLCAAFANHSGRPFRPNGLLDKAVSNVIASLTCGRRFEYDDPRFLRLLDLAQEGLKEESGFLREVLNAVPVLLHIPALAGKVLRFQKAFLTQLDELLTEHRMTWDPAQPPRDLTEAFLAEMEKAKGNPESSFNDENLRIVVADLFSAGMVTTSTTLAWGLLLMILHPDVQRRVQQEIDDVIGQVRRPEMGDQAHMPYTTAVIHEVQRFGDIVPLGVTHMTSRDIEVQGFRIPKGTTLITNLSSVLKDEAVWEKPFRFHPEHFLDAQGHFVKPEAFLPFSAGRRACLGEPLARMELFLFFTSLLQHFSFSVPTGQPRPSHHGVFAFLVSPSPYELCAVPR
Chain of Cytochrome P450 3A4 (P08684 whole entry): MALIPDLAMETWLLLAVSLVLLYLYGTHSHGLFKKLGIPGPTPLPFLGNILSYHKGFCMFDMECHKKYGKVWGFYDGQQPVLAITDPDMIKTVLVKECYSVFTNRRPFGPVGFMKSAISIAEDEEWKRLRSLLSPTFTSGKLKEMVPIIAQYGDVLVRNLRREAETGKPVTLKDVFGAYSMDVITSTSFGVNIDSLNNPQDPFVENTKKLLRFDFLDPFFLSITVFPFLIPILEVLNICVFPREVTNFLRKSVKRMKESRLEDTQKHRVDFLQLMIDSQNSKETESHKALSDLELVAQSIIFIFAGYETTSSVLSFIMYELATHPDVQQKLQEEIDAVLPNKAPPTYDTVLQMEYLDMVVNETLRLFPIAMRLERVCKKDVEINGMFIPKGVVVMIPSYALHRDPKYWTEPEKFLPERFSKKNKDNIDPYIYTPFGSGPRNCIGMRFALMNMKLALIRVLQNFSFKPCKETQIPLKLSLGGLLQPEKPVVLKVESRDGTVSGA
Chain of Cytochrome P450 2C9 (P11712 whole entry): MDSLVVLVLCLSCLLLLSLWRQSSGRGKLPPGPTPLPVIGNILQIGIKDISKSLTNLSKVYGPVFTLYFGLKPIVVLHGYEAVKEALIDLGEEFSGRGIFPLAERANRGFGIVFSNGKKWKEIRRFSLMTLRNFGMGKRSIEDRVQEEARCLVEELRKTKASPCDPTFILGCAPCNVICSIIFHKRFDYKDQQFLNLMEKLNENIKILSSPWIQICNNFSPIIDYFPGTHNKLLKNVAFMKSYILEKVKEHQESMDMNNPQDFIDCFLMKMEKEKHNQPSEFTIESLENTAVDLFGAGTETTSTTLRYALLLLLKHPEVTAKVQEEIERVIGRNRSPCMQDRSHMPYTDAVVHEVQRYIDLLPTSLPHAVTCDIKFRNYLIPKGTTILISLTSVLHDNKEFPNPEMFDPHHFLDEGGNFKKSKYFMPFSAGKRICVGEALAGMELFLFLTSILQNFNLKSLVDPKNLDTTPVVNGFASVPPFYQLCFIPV

| SMILES | MIC80 [1] [µM] | half-life [2] [min] | half-life [3] [min] | MIC80 [4] [µM] | IC50 (Cytochrome P450 3A4) [µM] | IC50 (Cytochrome P450 1A2) [µM] | IC50 (Cytochrome P450 2D6) [µM] | IC50 (Cytochrome P450 2C19) [µM] | IC50 (Cytochrome P450 2C9) [µM] | solubility [5] [µg/mL] | solubility [6] [µg/mL] |
| --- | --- | --- | --- | --- | --- | --- | --- | --- | --- | --- | --- |
| CCc1nc2cc(Cl)ccn2c1C(=O)NCc1ccc(-c2ccc(C(=O)O)cc2)cc1 | 0.25 (≈ 0.108 µg/mL) | > 120 | > 120 | 0.217 (≈ 0.0942 µg/mL) |  |  |  |  |  |  |  |
| CCc1nc2cc(Cl)ccn2c1C(=O)NCc1ccc(N2CCN(C(C)C)CC2)cc1 | 3 (≈ 1.32 µg/mL) | > 120 | 8.9 | 0.14 (≈ 0.0616 µg/mL) |  |  |  |  |  |  |  |
| CCc1nc2cc(Cl)ccn2c1C(=O)NCc1ccc(N2CCN(C)CC2)cc1 | 4.39 (≈ 1.81 µg/mL) | 117 | 12.1 | 0.36 (≈ 0.148 µg/mL) |  |  |  |  |  |  |  |
| CCc1nc2ccc(Cl)cn2c1C(=O)Nc1ccc(-c2ccccc2)cc1 | > 10 |  |  | > 10 |  |  |  |  |  |  |  |
| CCc1nc2cc(Cl)ccn2c1C(=O)NCc1ccc(N2CCC(c3ccc(F)cc3)CC2)cc1 | 0.54 (≈ 0.265 µg/mL) | 6.8 | 18.4 | 0.00066 (≈ 0.000324 µg/mL) | 2.07 | > 40 | > 40 | 0.6 | 0.5 |  |  |
| CCc1nc2ccc(Cl)cn2c1C(=O)N(C)Cc1ccc(-c2ccccc2)cc1 | 8.69 (≈ 3.51 µg/mL) |  |  | 0.97 (≈ 0.392 µg/mL) |  |  |  |  |  |  |  |
| CC(C)c1nc2ccccn2c1C(=O)NCc1ccc(-c2ccccc2)cc1 | 3.13 (≈ 1.16 µg/mL) | 31.6 |  | 3.13 (≈ 1.16 µg/mL) |  |  |  |  |  |  |  |
| CCc1nc2cc(Cl)ccn2c1C(=O)NCc1ccc(-c2ccc[nH]2)cc1 | 2 (≈ 0.758 µg/mL) | > 120 | 10.8 | 0.14 (≈ 0.053 µg/mL) |  |  |  |  |  |  |  |
| Cc1nc2ccccn2c1C(=O)NCc1ccc(-c2ccccc2)cc1 | 0.25 (≈ 0.0854 µg/mL) |  |  | 0.02 (≈ 0.00683 µg/mL) |  |  |  |  |  |  |  |
| CCCc1nc2ccccn2c1C(=O)NCc1ccc(-c2ccccc2)cc1 | 1.18 (≈ 0.436 µg/mL) | 22.4 | 8.7 | 0.05 (≈ 0.0185 µg/mL) |  |  |  |  |  |  |  |
| CCc1nc2cc(Cl)ccn2c1C(=O)NCc1ccc(N2CCC(c3ccc(Cl)cc3)CC2)cc1 | 0.001 (≈ 0.000507 µg/mL) | 67.3 | 112 | 0.00046 (≈ 0.000233 µg/mL) | > 40 | > 40 | > 40 | 0.38 | 0.19 |  |  |
| CCc1nc2ccc(Cl)cn2c1C(=O)NCc1ccc(-c2ccc(C#N)cc2)cc1 | < 0.0005 | > 120 | > 60 | 0.00068 (≈ 0.000282 µg/mL) |  |  |  |  |  | 1.06 (≈ 2.55 µM) | 0.61 (≈ 1.47 µM) |
| CCc1nc2cc(Cl)ccn2c1C(=O)NCc1ccc(N2CCCCC2)cc1 | 0.016 (≈ 0.00635 µg/mL) | 13.2 | 2.3 | 0.0082 (≈ 0.00325 µg/mL) |  |  |  |  |  |  |  |
| CCc1nc2cc(Cl)ccn2c1C(=O)NCc1ccc(N2CCC(Cl)CC2)cc1 | 0.019 (≈ 0.0082 µg/mL) | 11 | 5.2 | 0.002 (≈ 0.000863 µg/mL) |  |  |  |  |  |  |  |
| CCc1nc2cc(Cl)ccn2c1C(=O)NCc1ccc(-c2ccc(Cl)cc2)cc1 | 0.0013 (≈ 0.000552 µg/mL) | > 120 | > 60 | 0.00101 (≈ 0.000429 µg/mL) |  |  |  |  |  |  |  |
| CCc1nc2ccc(Cl)cn2c1C(=O)NCc1ccc(-c2ccc(C)cc2)cc1 | 0.0007 (≈ 0.000283 µg/mL) | 30.5 | 40.6 | 0.00043 (≈ 0.000174 µg/mL) |  |  |  |  |  | 1.42 (≈ 3.52 µM) | 1.56 (≈ 3.86 µM) |
| CCc1nc2cc(Cl)ccn2c1C(=O)NCc1ccc(N2CCCCCC2)cc1 | 0.035 (≈ 0.0144 µg/mL) | 2.9 | 1.9 | 0.01 (≈ 0.00411 µg/mL) |  |  |  |  |  |  |  |
| CCc1nc2ccccn2c1C(=O)NCc1ccc(-c2ccccc2)cc1 | 0.063 (≈ 0.0224 µg/mL) | 27.1 |  | 0.097 (≈ 0.0345 µg/mL) |  |  |  |  |  |  |  |
| CCc1nc2cc(Cl)ccn2c1C(=O)NCc1ccc(-c2ccc(C(C)(C)C)cc2)cc1 | 0.012 (≈ 0.00535 µg/mL) | 18.5 | 50.7 | 0.00046 (≈ 0.000205 µg/mL) |  |  |  |  |  |  |  |
